The results in this text go back to ChEMBL document CHEMBL1208681, “Synthesis and antitumor activities of novel 1,4-disubstituted phthalazine derivatives” (Eur J Med Chem, 2010).

Each structure is given as a SMILES string.

The test system of assay [1] is A549. As to the kind of experiment: Cytotoxicity against human A549 cells after 72 hrs by MTT assay. In kind it is functional, cell-based. The gist of the method:
(§1)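 Cells grown in MEM with 10% FBS. About 4 × 10^3 cells per well were seeded and held 24 h at 37 °C in 5% CO2. Compounds were added at the indicated final concentrations for 72 h. MTT was added to 5 µg/mL final for 4 h at 37 °C. Formazan was dissolved in DMSO and read at 492 nm against 630 nm reference. Each line was tested twice; IC50 is the mean of two determinations.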

Assay [2] deals with MDA-MB-231. The assay is described as follows: Ratio of IC50 for compound to IC50 for PTK-787 for human MDA-MB-231 cells. Type of assay: functional.
The test system of assay [3] is A549. The assay is described as follows: Ratio of IC50 for compound to IC50 for PTK-787 for human A549 cells. In kind it is functional.
Assay [4] deals with HT-29. The assay is described as follows: Ratio of IC50 for compound to IC50 for PTK-787 for human HT-29 cells. Type of assay: functional.
For assay [5], the system named is HT-29. The assay is described as follows: Cytotoxicity against human HT-29 cells after 72 hrs by MTT assay. Type of assay: functional, cell-based. The method, boiled down: as §1
Assay [6] deals with MDA-MB-231. The assay is described as follows: Cytotoxicity against human MDA-MB-231 cells after 72 hrs by MTT assay. In kind it is functional, cell-based. Particulars: MDA-MB-231, 72 h; call rule not given here. The method, boiled down:
as §1

[7] abbreviates: Homo sapiens, A549, 72 h, read-out: IC50.
[8] abbreviates: Homo sapiens, HT-29, 72 h, read-out: IC50.

Consider `O=C(CN1CCN(c2nnc(Cc3ccncc3)c3ccccc23)CC1)Nc1ccc(F)c(F)c1`, for which the IC50 in assay [1] (setting [7]) amounted to 3.79 µM; in assay [5] (setting [8]) it was 2.32 µM; in assay [6], 0.00084 µM. Besides, the “Ratio IC50” value in assay [2] came out at 69000; in assay [3], 5.6; in assay [4], 10.8.
`O=C(CN1CCN(c2nnc(Cc3ccncc3)c3ccccc23)CC1)Nc1ccc(F)c(Cl)c1`: the results for the IC50 in assay [1] (setting [7]), in assay [5] (setting [8]) and in assay [6] were 12.3 µM, 0.88 µM and 0.004 µM, respectively.
The like results for `O=C(CN1CCN(c2nnc(Cc3ccncc3)c3ccccc23)CC1)Nc1ccc(F)c(C(F)(F)F)c1` were, in that order, 16 µM, 1.11 µM and 0.0019 µM.
The like results for `Cc1ccc(F)cc1NC(=O)CN1CCN(c2nnc(Cc3ccncc3)c3ccccc23)CC1` were, in that order, 38.9 µM, 0.47 µM and 0.0064 µM.
Regarding `O=C(CN1CCN(c2nnc(Cc3ccncc3)c3ccccc23)CC1)Nc1cc(C(F)(F)F)ccc1Cl`, the IC50 in assay [1] (setting [7]) was 1.85 µM; in assay [5] (setting [8]), 4.81 µM; in assay [6], 0.0037 µM.
Take `Cc1cccc(Cl)c1NC(=O)CN1CCN(c2nnc(Cc3ccncc3)c3ccccc23)CC1`: the values for the IC50 in assay [1] (setting [7]), in assay [5] (setting [8]) and in assay [6] were 7.19 µM, 22.6 µM and 2.67 µM, respectively.
In the case of `O=C(CN1CCN(c2nnc(Cc3ccncc3)c3ccccc23)CC1)Nc1c(F)cccc1F`, the IC50 in assay [1] (setting [7]) came out at 54.4 µM; in assay [5] (setting [8]), 28.7 µM; in assay [6] it was 1.9 µM.
The like results for `Cc1ccc(NC(=O)CN2CCN(c3nnc(Cc4ccncc4)c4ccccc34)CC2)c(C)c1` were, in that order, 45 µM, 1.93 µM and 0.24 µM.
As for `COc1ccc(NC(=O)CN2CCN(c3nnc(Cc4ccncc4)c4ccccc34)CC2)cc1OC`, the IC50 in assay [1] (setting [7]) turned out to be 26.5 µM; in assay [5] (setting [8]), 40.1 µM; in assay [6] it was 0.1 µM.
As for `O=C(CN1CCN(c2nnc(Cc3ccncc3)c3ccccc23)CC1)Nc1cccc(F)c1`, the values for the IC50 in assay [1] (setting [7]), in assay [5] (setting [8]) and in assay [6] were 4.6 µM, 6.13 µM and 0.0044 µM, respectively.
The corresponding values for `O=C(CN1CCN(c2nnc(Cc3ccncc3)c3ccccc23)CC1)Nc1cccc(Br)c1` are 1.53 µM, 1.35 µM and 0.0017 µM.
Take `O=C(CN1CCN(c2nnc(Cc3ccncc3)c3ccccc23)CC1)Nc1ccc(Br)cc1`: the figures for the half-inhibitory concentration (IC50) in assay [1] (setting [7]), in assay [5] (setting [8]) and in assay [6] were 2.71 µM, 1.99 µM and 0.019 µM, respectively.
For `Cc1ccccc1NC(=O)CN1CCN(c2nnc(Cc3ccncc3)c3ccccc23)CC1`, the values for the IC50 in assay [1] (setting [7]), in assay [5] (setting [8]) and in assay [6] were 43.1 µM, 15 µM and 0.2 µM, respectively.
With `O=C(CN1CCN(c2nnc(Cc3ccccc3)c3ccccc23)CC1)Nc1ccc(F)c(F)c1`, the IC50 was 10.1 µM in assay [1] (setting [7]), 9.51 µM in assay [5] (setting [8]) and 2.75 µM in assay [6].
Regarding `O=C(CN1CCN(c2nnc(Cc3ccccc3)c3ccccc23)CC1)Nc1ccc(F)c(Cl)c1`, the IC50 entry was “Not Active” in assay [1] (a549), 13.3 µM in assay [5] (setting [8]) and 7.36 µM in assay [6].
With `O=C(CN1CCN(c2nnc(Cc3ccccc3)c3ccccc23)CC1)Nc1ccc(F)c(C(F)(F)F)c1`, the IC50 was determined as 2.48 µM in assay [1] (setting [7]), 4.59 µM in assay [5] (setting [8]) and 0.76 µM in assay [6].
For the compound `Cc1ccc(F)cc1NC(=O)CN1CCN(c2nnc(Cc3ccccc3)c3ccccc23)CC1`, the IC50 entry was “Not Active” in assay [1] (a549), 170 µM in assay [5] (setting [8]) and 19.2 µM in assay [6].
As to `O=C(CN1CCN(c2nnc(Cc3ccccc3)c3ccccc23)CC1)Nc1cc(C(F)(F)F)ccc1Cl`, the 50% inhibitory concentration (IC50) in assay [1] (setting [7]) worked out at 89 µM; in assay [5] (setting [8]), 66.8 µM; in assay [6] it was 19.5 µM.
In the case of `Cc1cccc(Cl)c1NC(=O)CN1CCN(c2nnc(Cc3ccccc3)c3ccccc23)CC1`, the IC50 was determined as 7.42 µM in assay [1] (setting [7]), 53.6 µM in assay [5] (setting [8]) and 3.92 µM in assay [6].
As to `O=C(CN1CCN(c2nnc(Cc3ccccc3)c3ccccc23)CC1)Nc1c(F)cccc1F`, the figures for the IC50 in assay [1] (setting [7]), in assay [5] (setting [8]) and in assay [6] were 84.5 µM, 19.7 µM and 5.49 µM, respectively.
Take `Cc1ccc(NC(=O)CN2CCN(c3nnc(Cc4ccccc4)c4ccccc34)CC2)c(C)c1`: the figures for the IC50 entry in assay [1] (a549), in assay [5] (ht-29) and in assay [6] were “Not Active”, “Not Active” and 180 µM, respectively.
Turning to `COc1ccc(NC(=O)CN2CCN(c3nnc(Cc4ccccc4)c4ccccc34)CC2)cc1OC`, the values for the IC50 entry in assay [1] (a549), in assay [5] (setting [8]) and in assay [6] were “Not Active”, 145 µM and 32.2 µM, respectively.
As for `O=C(CN1CCN(c2nnc(Cc3ccccc3)c3ccccc23)CC1)Nc1cccc(F)c1`, the IC50 was 130 µM in assay [1] (setting [7]), 95 µM in assay [5] (setting [8]) and 3.73 µM in assay [6].
As for `O=C(CN1CCN(c2nnc(Cc3ccccc3)c3ccccc23)CC1)Nc1cccc(Br)c1`, the IC50 entry in assay [1] (a549) is “Not Active”; in assay [5] (setting [8]), 13.4 µM; in assay [6], 3.88 µM.
Regarding `O=C(CN1CCN(c2nnc(Cc3ccccc3)c3ccccc23)CC1)Nc1ccc(Br)cc1`, the IC50 in assay [1] (setting [7]) was 2 µM; in assay [5] (setting [8]), 60.2 µM; in assay [6] it was 12.4 µM.
With `Cc1ccccc1NC(=O)CN1CCN(c2nnc(Cc3ccccc3)c3ccccc23)CC1`, the IC50 result in assay [1] (a549) is “Not Active”; in assay [5] (setting [8]), 113 µM; in assay [6], 17.3 µM.
As for `Clc1ccc(Nc2nnc(Cc3ccncc3)c3ccccc23)cc1` [VATALANIB], the 50% inhibitory concentration (IC50) turned out to be 21.2 µM in assay [1] (setting [7]), 22.1 µM in assay [5] (setting [8]) and 57.7 µM in assay [6].
